Source: publication PMC4171190 (Fitoterapia, 2014)
Like-named read-outs stand apart in the source and are kept apart here. Marks after values point to notes of the source that are not given here. Each block holds one compound with its values, some of them ahead of it.

Legend:
[1] = tested on: LPS stimulated BV2 microglia; assay: Inhibition of NO release from LPS stimulated BV2 microglia; format: cell-based, murine
How it was run: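 BV2 murine microglia (DMEM/F-12, 10% FBS, 37°C, 5% CO2) trypsinised, seeded 5×10^5 cells/well in 24-well plates, adhered overnight. Pretreated 1h serum-free with test compound (±10μM MLA or 1μM nicotine), then 10μg/ml LPS for 24h. Supernatant nitrite read immediately by Griess, A550, against NaNO2 standard. Expressed as % of LPS alone; sigmoidal fits, fixed vs variable slope compared by F-test.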

alpha7 nAChR = alpha7 nAChR (Rattus norvegicus, UniProt Q05941); assay: [3H]-MLA displacement from rat hippocampal membranes; format: binding
Chain of alpha7 nAChR (Q05941 23-502): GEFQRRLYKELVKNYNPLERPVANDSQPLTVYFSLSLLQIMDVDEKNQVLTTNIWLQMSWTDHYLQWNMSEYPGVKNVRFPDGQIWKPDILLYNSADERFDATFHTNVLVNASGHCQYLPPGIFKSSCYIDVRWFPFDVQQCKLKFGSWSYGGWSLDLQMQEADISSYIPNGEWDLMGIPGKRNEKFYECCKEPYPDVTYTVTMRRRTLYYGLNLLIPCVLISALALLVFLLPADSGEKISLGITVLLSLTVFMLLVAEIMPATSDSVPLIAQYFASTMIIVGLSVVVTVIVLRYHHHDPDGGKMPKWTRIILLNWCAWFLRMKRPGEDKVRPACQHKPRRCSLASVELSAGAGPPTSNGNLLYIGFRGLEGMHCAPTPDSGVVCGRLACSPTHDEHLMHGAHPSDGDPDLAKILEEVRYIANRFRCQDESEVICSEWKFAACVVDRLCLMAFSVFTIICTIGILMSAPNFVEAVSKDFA

[2] = biological target: nicotinic binding sites on BV2 membranes; assay: [3H]-epibatidine saturation binding on BV2 membranes; design: species or system murine; details: read-out: Kd, saturation binding; BV2 microglia membranes
[3] = tested on: LPS stimulated BV2 microglia; assay: Inhibition of TNF-alpha release from LPS stimulated BV2 microglia; format: cell-based, murine; details: flavonoid alone; 10μg/ml LPS 24h
How it was run: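 Murine BV2 cells seeded at 5×10^5 cells/well in 24-well plates, adhered overnight, then given 1h serum-free pretreatment with test compound (±10μM MLA or 1μM nicotine) before 10μg/ml LPS for 24h. Supernatants frozen, then assayed by mouse TNF-alpha ELISA. Release expressed as % of LPS alone, normalised to resazurin viability when groups differed. Sigmoidal fits, fixed vs variable slope compared by F-test.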

[4] = IC50 [3H]-MLA displacement, rat hippocampal membranes, 2nM [3H]-MLA
[5] = pIC50 [3H]-MLA displacement, rat hippocampal membranes, 2nM [3H]-MLA

Structure (SMILES): CN1CCC[C@H]1c1cccnc1 [nicotine, (-)-nicotine]
effect alone on LPS induced release of inflammatory mediators ([1]; 1μM, alone): no effect alone
effect of mecamylamine on inhibition of NO release ([1]; 10μM mecamylamine): blocked
maximal inhibition of LPS elicited release of NO ([1]; 1h pretreatment, 10μg/ml LPS 24h): ~20%

Structure (SMILES): COc1cc(-c2[o+]c3cc(O)cc(O)c3cc2O[C@@H]2O[C@H](CO)[C@@H](O)[C@H](O)[C@H]2O)cc(O)c1O [Petunidin-3-glucoside]
pIC50 [3H]-MLA displacement (alpha7 nAChR; rat hippocampal membranes, 2nM [3H]-MLA): 2.464 ± 0.95
IC50 (alpha7 nAChR; read-out: IC50 [3H]-MLA displacement, rat hippocampal membranes, 2nM [3H]-MLA): 3430 µM

IC50 (alpha7 nAChR; [4]): 11.4 µM
IC50 (alpha7 nAChR; [5]): 11.5 µM
Structure (SMILES): O=c1c(O)c(-c2ccc(O)c(O)c2)oc2cc(O)cc(O)c12 [Quercetin]

IC50 (alpha7 nAChR; [4]): 496 µM
Structure (SMILES): O=c1c(O[C@@H]2O[C@H](CO)[C@@H](O)[C@H](O)[C@H]2O)c(-c2ccc(O)cc2)oc2cc(O)cc(O)c12 [Astragalin]

Structure (SMILES): O=c1c(-c2ccc(O)cc2)coc2cc(O[C@@H]3O[C@H](CO)[C@@H](O)[C@H](O)[C@H]3O)ccc12 [Daidzin]
IC50 (alpha7 nAChR; [4]): 120 µM

IC50 (alpha7 nAChR; [4]): 66.1 µM
Structure (SMILES): O=c1cc(-c2ccccc2)oc2cc(O)c(O)c(O)c12 [Baicalein]

Structure (SMILES): Clc1ccc(C2CC3CCC2N3)cn1 (centres unmarked) [[^3H]-epibatidine]
Kd [2]: 0.0065 µM

IC50 (alpha7 nAChR; [5]): 21.5 µM
Structure (SMILES): O=c1c(O[C@@H]2O[C@H](CO)[C@@H](O)[C@H](O)[C@H]2O)c(-c2ccc(O)c(O)c2)oc2cc(O)cc(O)c12 [Isoquercitrin]

Structure (SMILES): COc1cc(-c2oc3cc(O)cc(O)c3c(=O)c2O)ccc1O [Isorhamnetin]
IC50 (alpha7 nAChR; [4]): 46.5 µM
IC50 (alpha7 nAChR; [5]): 46.6 µM

IC50 (alpha7 nAChR): 14.3 µM
Structure (SMILES): O=c1c(O)c(-c2ccc(O)c(O)c2)oc2cc(O)c(O)c(O)c12 [Quercetagetin]

Structure (SMILES): O=c1c(O)c(-c2ccc(O[C@@H]3O[C@H](CO)[C@@H](O)[C@H](O)[C@H]3O)c(O)c2)oc2cc(O)cc(O)c12 [Spiraeoside]
IC50 (alpha7 nAChR; [4]): 8.35 µM

IC50 (alpha7 nAChR; [4]): 238 µM
Structure (SMILES): COc1ccc(-c2oc3cc(O)cc(O)c3c(=O)c2O)cc1O [Tamarixetin]

Structure (SMILES): COc1cc(O)c2c(c1)O[C@H](c1ccc(O)cc1)CC2=O [Sakuranetin]
effect of added MLA on anti-inflammatory properties (NO and TNF-alpha release) ([1]; addition of MLA, LPS stimulated BV2): no effect
Hill slope, inhibition of NO release ([1]; flavonoid alone, 10μg/ml LPS 24h): -1.0 ^**
Hill slope, inhibition of TNF-alpha release [3]: -1.0 ^**

Structure (SMILES): COc1cc(-c2[o+]c3cc(O)cc(O)c3cc2O)cc(OC)c1O [Malvidin]
IC50 (alpha7 nAChR): 90 µM

Structure (SMILES): COc1cc(O)c2c(=O)c(O)c(-c3ccc(O)c(O)c3)oc2c1 [Rhamnetin]
IC50 (alpha7 nAChR; [5]): 1.11 µM
Hill slope, inhibition of TNF-alpha release [3]: -3.5 ± 4.1
